In ChEMBL document CHEMBL3792364, “Identification and biological activity of 6-alkyl-substituted 3-methyl-pyridine-2-carbonyl amino dimethyl-benzoic acid EP4 antagonists” (Bioorg Med Chem Lett, 2016):

Experiments:
[1] = biological target: T1, Prostaglandin E2 receptor EP4 subtype (Homo sapiens, UniProt P35408); experiment: Antagonist activity against EP4 in human whole blood assessed as reversal of PGE2-mediated suppression of LPS-induced TNF-alpha production preincubated for 30 mins followed by LPS stimulation measured after 20 to 24 hrs by enzyme immunoassay; format: tissue-based
In short: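 Pooled blood from donors free of NSAIDs or celecoxib for 48 h and of glucocorticoids for 2 weeks. Blood pretreated 30 min at 37 °C, 5% CO2 with compound in DMSO (7-point curve, triplicate). LPS […] ± 10 nM PGE2 (final) added, then incubated 20–24 h. Plasma TNFα read at A450-A650. IC50 from sigmoidal nonlinear fit; geometric mean of independent runs.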

[2] = biological target: T1, Prostaglandin E2 receptor EP4 subtype; experiment: Antagonist activity against human EP4 expressed in HEK293 cells assessed as inhibition of PGE2-stimulated production of cAMP incubated for 20 mins by HTRF assay; format: functional, cell-based

T1 sequence (P35408 whole entry): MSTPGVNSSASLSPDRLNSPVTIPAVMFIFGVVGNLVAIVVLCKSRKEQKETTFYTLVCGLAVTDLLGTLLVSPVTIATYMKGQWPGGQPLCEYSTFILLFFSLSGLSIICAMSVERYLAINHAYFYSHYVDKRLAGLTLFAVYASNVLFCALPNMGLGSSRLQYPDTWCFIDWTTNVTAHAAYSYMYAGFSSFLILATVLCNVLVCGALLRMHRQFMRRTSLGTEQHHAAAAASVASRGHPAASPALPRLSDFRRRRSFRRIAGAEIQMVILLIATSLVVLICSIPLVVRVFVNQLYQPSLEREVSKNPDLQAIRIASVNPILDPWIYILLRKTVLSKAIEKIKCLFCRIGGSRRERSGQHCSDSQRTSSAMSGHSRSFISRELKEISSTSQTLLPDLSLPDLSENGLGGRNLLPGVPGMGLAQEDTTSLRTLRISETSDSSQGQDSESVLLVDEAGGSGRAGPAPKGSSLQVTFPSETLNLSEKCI

| Compound | IC50 [1] [nM] | IC50 [2] [nM] |
| --- | --- | --- |
| Cc1ccc(N2CCCC(CO)C2)nc1C(=O)Nc1c(C)ccc(C(=O)O)c1C (stereo not given) | 2890 | 14.2 |
| Cc1ccc(N2CCCC(CO)C2)nc1C(=O)Nc1c(C)cc(C(=O)O)cc1C (stereo not given) | 1450 | 16.5 |
| COC1CCN(c2ccc(C)c(C(=O)Nc3c(C)cc(C(=O)O)cc3C)n2)CC1 | – | 96.7 |
